From ChEMBL document CHEMBL4270578, “Synthesis and cytotoxic studies of novel 5-phenylisatin derivatives and their anti-migration and anti-angiogenic evaluation” (Eur J Med Chem, 2018)

Tests used:
HepG2 = assay: Antiproliferative activity against human HepG2 cells after 48 hrs by MTT assay; format: functional, cell-based; conditions: HepG2, 48 h
K562 = assay: Antiproliferative activity against human K562 cells after 48 hrs by MTT assay; format: functional, cell-based; conditions: K562, 48 h
In short: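 MTT assay on K562 cells (RPMI-1640, 10% FBS) plated at 5 × 10^4 cells/ml for 2 h, then exposed to 10–100,000 nM compound for 48 h. MTT (5 mg/mL stock) added for 4 h before absorbance read. Viability normalized to DMSO controls (100%); IC50 from nonlinear regression, three independent assays.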

| Structure (SMILES) | IC50 (HepG2) | IC50 (K562) |
| --- | --- | --- |
| COc1ccc(CN2C(=O)C(F)(F)c3cc(-c4ccc(OC)cc4)ccc32)cc1 | > 10000 nM | > 10000 nM |
| O=C1Nc2ccc(-c3ccc(C(F)(F)F)cc3)cc2C1=O | 5430 nM | > 10000 nM |
| COc1ccc(-c2ccc3c(c2)C(=O)C(=O)N3C)cc1 | 6670 nM | 4980 nM |
| Cc1ccc2c(c1)C(=O)C(=O)N2 | > 10000 nM | > 10000 nM |
| COc1ccc(CN2C(=O)C(C)(O)c3cc(-c4ccc(OC)cc4)ccc32)cc1 (stereo not drawn) | > 10000 nM | > 10000 nM |
| COc1ccc(-c2ccc3c(c2)C(=O)C(=O)N3Cc2ccccc2OC)cc1 | 130 nM | 40 nM |
| COc1ccc(-c2ccc3c(c2)C(=O)C(=O)N3Cc2cc(C)cc(C)c2)cc1 | 410 nM | 140 nM |
| O=C1Nc2ccc(Cl)cc2C1=O | > 10000 nM | > 10000 nM |
| COc1ccc(-c2ccc3c(c2)C(=O)C(=O)N3)cc1 | 960 nM | 6920 nM |
| COc1ccc(CN2C(=O)C(=O)c3cc(-c4ccc(Cl)cc4)ccc32)cc1 | 380 nM | 230 nM |
| CCN1C(=O)C(=O)c2cc(-c3ccc(OC)cc3)ccc21 | 4470 nM | 2200 nM |
| CC[C@@]1(O)C(=O)OCc2c1cc1n(c2=O)Cc2cc3ccccc3nc2-1 [CAMPTOTHECIN] | 370 nM | 70 nM |
| COc1ccc(-c2ccc3c(c2)C(=O)C(=O)N3Cc2ccccc2)cc1 | 1360 nM | 570 nM |
| COc1ccc(CN2C(=O)C(=O)c3cc(-c4ccc(OC)c(OC)c4)ccc32)cc1 | > 10000 nM | 260 nM |
| COC(=O)/C=C1\C(=O)N(Cc2ccc(OC)cc2)c2ccc(-c3ccc(OC)cc3)cc21 | 4730 nM | 1900 nM |
| COc1ccc2c(c1)C(=O)C(=O)N2 [5-METHOXYISATIN] | > 10000 nM | > 10000 nM |
| O=C1Nc2ccccc2C1=O [ISATIN] | > 10000 nM | > 10000 nM |
| COc1ccc(CN2C(=O)C(=O)c3c(-c4ccc(OC)cc4)cccc32)cc1 | > 10000 nM | > 10000 nM |
| COc1ccc(CN2C(=O)C(=O)c3cc(-c4cccc(OC)c4)ccc32)cc1 | 1890 nM | 100 nM |
| COc1ccc(-c2ccc3c(c2)C(=O)C(=O)N3Cc2ccc(Br)cc2)cc1 | 700 nM | 100 nM |

| Structure (SMILES) | IC50 (HepG2) | IC50 (K562) |
| --- | --- | --- |
| COc1ccc(CN2C(=O)C(=O)c3cc(-c4ccc(C(C)(C)C)cc4)ccc32)cc1 | 4580 nM | 2250 nM |
| COc1ccc(-c2ccc3c(c2)C(=O)C(=O)N3CCOc2ccccc2)cc1 | 700 nM | 400 nM |
| COc1ccc(CN2C(=O)C(=O)c3cc(-c4ccc(C)cc4)ccc32)cc1 | > 10000 nM | 400 nM |
| COc1ccc(-c2ccc3c(c2)C(=O)C(=O)N3c2ccc(OC)cc2)cc1 | > 10000 nM | > 10000 nM |
| COc1ccc(CN2C(=O)C(=O)c3cc(-c4ccsc4)ccc32)cc1 | 3670 nM | 80 nM |
| COc1ccc(CN2C(=O)C(=O)c3cc(-c4ccncc4)ccc32)cc1 | > 10000 nM | 40 nM |
| COc1ccc(CN2C(=O)C(=O)c3cc(-c4ccc(OC(C)C)cc4)ccc32)cc1 | > 10000 nM | 310 nM |
| O=C1Nc2ccc(Br)cc2C1=O | > 10000 nM | > 10000 nM |
| COc1ccc(CN2C(=O)/C(=C\c3ccccc3)c3cc(-c4ccc(OC)cc4)ccc32)cc1 | > 10000 nM | > 10000 nM |
| COc1ccc(CN2C(=O)/C(=C\c3ccc(C(C)C)cc3)c3cc(-c4ccc(OC)cc4)ccc32)cc1 | > 10000 nM | > 10000 nM |
| COc1ccc(CN2C(=O)/C(=C\c3ccc(C(F)(F)F)cc3)c3cc(-c4ccc(OC)cc4)ccc32)cc1 | > 10000 nM | 1900 nM |
| COc1ccc(-c2ccc3c(c2)C(=O)C(=O)N3Cc2ccc(OC)c(OC)c2)cc1 | 1350 nM | 60 nM |
| COc1ccc(-c2ccc3c(c2)C(=O)C(=O)N3Cc2ccc(Cl)c(Cl)c2)cc1 | 990 nM | 430 nM |
| COc1ccc(CN2C(=O)C(=O)c3cc(-c4ccc(F)cc4)ccc32)cc1 | 3150 nM | 240 nM |
| CCCCc1ccc2c(c1)C(=O)C(=O)N2 | > 10000 nM | > 10000 nM |
| COc1ccc(CN2C(=O)C(=O)c3cc(-c4ccc(C(F)(F)F)cc4)ccc32)cc1 | 820 nM | 350 nM |
| COc1ccc(CN2C(=O)C(=O)c3cc(-c4cc(OC)cc(OC)c4)ccc32)cc1 | 1200 nM | 510 nM |
| COc1ccc(CN2C(=O)C(=O)c3cccc(-c4ccc(OC)cc4)c32)cc1 | 8560 nM | 4430 nM |
| COc1ccc(-c2ccc3c(c2)C(=O)C(=O)N3Cc2ccc(C#N)cc2)cc1 | 1000 nM | 380 nM |
| C=CCN1C(=O)C(=O)c2cc(-c3ccc(OC)cc3)ccc21 | 7090 nM | 390 nM |

The remaining lines, values ahead:

| IC50 (HepG2) | IC50 (K562) | Structure (SMILES) |
| --- | --- | --- |
| > 10000 nM | > 10000 nM | O=C1Nc2ccc(F)cc2C1=O [5-FLUOROISATIN] |
| 440 nM | 30 nM | COc1ccc(-c2ccc3c(c2)C(=O)C(=O)N3Cc2ccc3c(c2)OCO3)cc1 |
| 5330 nM | > 10000 nM | O=C1Nc2ccc(-c3ccccc3)cc2C1=O |
| 320 nM | 200 nM | COc1ccc(-c2ccc3c(c2)C(=O)C(=O)N3Cc2cccc(Cl)c2)cc1 |
| > 10000 nM | 60 nM | COc1ccc(CN2C(=O)C(=O)c3cc(-c4ccc(O)cc4)ccc32)cc1 |
| 1080 nM | 150 nM | COc1ccc(CN2C(=O)C(=O)c3cc(-c4ccccc4)ccc32)cc1 |
| > 10000 nM | > 10000 nM | COc1ccc(CN2C(=O)C3(OCCO3)c3cc(-c4ccc(OC)cc4)ccc32)cc1 |
| > 10000 nM | 7460 nM | COc1ccc(CN2C(=O)C(=O)c3ccc(-c4ccc(OC)cc4)cc32)cc1 |
| 1120 nM | 560 nM | COc1ccc(-c2ccc3c(c2)C(=O)C(=O)N3Cc2ccc(F)cc2)cc1 |
| > 10000 nM | 370 nM | COc1ccc(CN2C(=O)C(=O)c3cc(-c4ccccc4OC)ccc32)cc1 |
| > 10000 nM | 340 nM | COc1ccc(CN2C(=O)C(=O)c3cc(-c4ccc5ccccc5c4)ccc32)cc1 |
| 600 nM | 380 nM | COc1ccc(-c2ccc3c(c2)C(=O)C(=O)N3Cc2ccccc2Cl)cc1 |
| 700 nM | – | COc1ccc(-c2ccc3c(c2)C(=O)C(=O)N3Cc2cccc(OC)c2)cc1 |
| 6000 nM | > 10000 nM | Cc1ccc(-c2ccc3c(c2)C(=O)C(=O)N3)cc1 |
| 380 nM | 270 nM | COc1ccc(-c2ccc3c(c2)C(=O)C(=O)N3Cc2ccc(C(F)(F)F)cc2)cc1 |
| > 10000 nM | 380 nM | COc1ccc(CN2C(=O)C(=O)c3cc(-c4ccc(F)c(Cl)c4)ccc32)cc1 |
| > 10000 nM | > 10000 nM | COc1ccc(CN2C(=O)/C(=N\O)c3cc(-c4ccc(OC)cc4)ccc32)cc1 |
| 890 nM | 260 nM | COc1ccc(CN2C(=O)C(=O)c3cc(-c4ccc(C#N)cc4)ccc32)cc1 |
| 330 nM | 270 nM | COc1ccc(-c2ccc3c(c2)C(=O)C(=O)N3Cc2ccc(C)cc2)cc1 |
| > 10000 nM | > 10000 nM | COc1ccc(CN2C(=O)Cc3cc(-c4ccc(OC)cc4)ccc32)cc1 |
| 250 nM | 350 nM | COc1ccc(-c2ccc3c(c2)C(=O)C(=O)N3Cc2ccc(Cl)cc2)cc1 |
| 3390 nM | 1240 nM | CCOC(=O)/C=C1\C(=O)N(Cc2ccc(OC)cc2)c2ccc(-c3ccc(OC)cc3)cc21 |
| 410 nM | 60 nM | COc1ccc(CN2C(=O)C(=O)c3cc(-c4ccc(OC(F)(F)F)cc4)ccc32)cc1 |
| 380 nM | – | COc1ccc(-c2ccc3c(c2)C(=O)C(=O)N3Cc2ccc3ccccc3c2)cc1 |
| 700 nM | 140 nM | COc1ccc(CN2C(=O)C(O)c3cc(-c4ccc(OC)cc4)ccc32)cc1 (stereo not drawn) |
